In ChEMBL document CHEMBL1125847, “Interaction of GTP derivatives with cellular and oncogenic ras-p21 proteins” (J Med Chem, 1991) one finds K rel data, which are given here for 15 molecules.

SMILES strings stand for the structures.

The target in experiment [1] is GTPase HRas (Homo sapiens) (UniProt P01112). In words: Inhibitory [3H]GDP concentration against cellular p21 Ha-ras. The procedure, abridged: (§1)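 Filter-binding competition: GDP-bound Ha-ras p21 (1 μM; 1 μg) with [3H]GDP (3 μM per footnote, 2 μM in methods) plus analogue over a concentration range, in 50 mM Tris-HCl pH 7.5, 10 mM DTT, 0.5 mM MgCl2, 100 mM NH4Cl, 5 mM EDTA, 45 min, 37 °C. Quenched with cold Mg2+, filtered through nitrocellulose, counted. Krel = [3H]GDP concentration/analogue concentration at 50% inhibition.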
GTPase HRas (Homo sapiens), sequence (P01112 whole entry, looked up): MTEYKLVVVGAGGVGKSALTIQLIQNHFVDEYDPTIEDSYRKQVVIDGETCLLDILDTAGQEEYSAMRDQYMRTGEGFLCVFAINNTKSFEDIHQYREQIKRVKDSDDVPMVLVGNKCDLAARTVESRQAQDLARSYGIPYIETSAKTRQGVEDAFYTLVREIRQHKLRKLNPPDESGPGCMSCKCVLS

Experiment [2] has the same target. In words: Inhibitory [3H]GDP concentration against oncogenic Ha-ras protein (p21 Leu-61). The procedure, abridged: as §1

With `Nc1nc(O)c2ncn(C3OC(COP(=O)(O)OP(=O)(O)OP(=O)(O)O)CC3O)c2n1` (stereo not given), the K rel in experiment [1] and in experiment [2] was 0.85 in each case.
As to `CCCCNc1nc(O)c2ncn(C3O[C@@H](COP(=O)(O)OP(=O)(O)OP(=O)(O)O)[C@H](O)[C@@H]3O)c2n1` (stereo not given in full), the K rel in experiment [1] was 0.59; in experiment [2], 0.68.
On to `Nc1nc(O)c2ccn(C3O[C@@H](COP(=O)(O)OP(=O)(O)OP(=O)(O)O)[C@H](O)[C@@H]3O)c2n1` (stereo not given in full), for which the K rel in experiment [1] came out at 0.08; in experiment [2] it was 0.05.
Regarding `O=P(O)(O)OP(=O)(O)OP(=O)(O)OC[C@@H]1OC(n2cnc3c(O)ncnc32)[C@@H](O)[C@H]1O` (stereo not given in full), the figures for the K rel in experiment [1] and in experiment [2] were 0.11 and 0.09, respectively.
In the case of `CCCCc1ccc(Nc2nc(O)c3ncn(C4O[C@@H](COP(=O)(O)OP(=O)(O)OP(=O)(O)O)[C@H](O)[C@@H]4O)c3n2)cc1` (stereo not given in full), the K rel in experiment [1] is 3.3; in experiment [2] it was 6.
For the molecule `CN1CN(C2O[C@@H](COP(=O)(O)OP(=O)(O)OP(=O)(O)O)[C@H](O)[C@@H]2O)c2nc(N)nc(O)c21` (stereo not given in full), the K rel is 0.0024 in experiment [1] and 0.002 in experiment [2].
For `O=P(O)(O)OP(=O)(O)OP(=O)(O)OC[C@@H]1OC(n2cnc3c(O)nc(Nc4ccc(F)cc4)nc32)[C@@H](O)[C@H]1O` (stereo not given in full), in that order: 1.77 and 2.38.
For `Nc1nc2c(ncn2[C@H]2CC[C@@H](COP(=O)(O)OP(=O)(O)OP(=O)(O)O)O2)c(=O)[nH]1`, in that order: 0.28 and 0.18.
For `Nc1nc(O)c2ncn([C@H]3O[C@@H](COP(=O)(O)OP(=O)(O)OP(=O)(O)O)[C@H](O)[C@@H]3O)c2n1`, in that order: 1.1 and 1.2.
Take `Nc1nc2c(ncn2COCCOP(=O)(O)OP(=O)(O)OP(=O)(O)O)c(=O)[nH]1`: the K rel turned out to be 0.0012 in experiment [1] and 0.0011 in experiment [2].
On to `Nc1nc(O)c2ncn(COC(CO)COP(=O)(O)OP(=O)(O)OP(=O)(O)O)c2n1` (stereo not given), for which the K rel came to 0.0014 in experiment [1] and 0.0018 in experiment [2].
For `O=P(O)(O)OP(=O)(O)OP(=O)(O)OC[C@@H]1OC(n2cnc3c(O)nc(NCCCCc4ccccc4)nc32)[C@@H](O)[C@H]1O` (stereo not given in full), in that order: 1.19 and 1.1.
For `O=P(O)(O)OP(=O)(O)OP(=O)(O)OC[C@@H]1OC(n2cnc3c(O)nc(Nc4ccc(Br)cc4)nc32)[C@@H](O)[C@H]1O` (stereo not given in full), in that order: 2.28 and 2.1.
Turning to `Cc1ccc(Nc2nc(O)c3ncn(C4O[C@@H](COP(=O)(O)OP(=O)(O)OP(=O)(O)O)[C@H](O)[C@@H]4O)c3n2)cc1` (stereo not given in full), the K rel amounted to 1.14 in experiment [1] and 1.34 in experiment [2].
For `O=P(O)(O)OP(=O)(O)OP(=O)(O)OC[C@@H]1OC(n2cnc3c(O)nc(Br)nc32)[C@@H](O)[C@H]1O` (stereo not given in full), in that order: 0.04 and 0.05.
